Source: ChEMBL document CHEMBL3124806, “Imidazopyridine-fused [1,3]-diazepinones: synthesis and antiproliferative activity” (Eur J Med Chem, 2014)

Experiments:
[1] = test system: SF-539; assay: Cytotoxicity against human SF539 cells assessed as cell growth at 10 uM after 48 hrs by SRB assay relative to untreated control; assay type: functional; conditions: SF-539, 48 h, read-out: Activity
How it was run: (§1)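 NCI-60 one-dose screen: each agent added at 10 µM, cultures incubated 48 h. Endpoint by sulforhodamine B protein-binding dye read spectrophotometrically; growth expressed as percent of untreated control cells.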

[2] = test system: NCI-H460; assay: Cytotoxicity against human NCI-H460 cells assessed as cell growth at 10 uM after 48 hrs by SRB assay relative to untreated control; assay type: functional; conditions: NCI-H460, 48 h, read-out: Activity; how it was run: as §1
[3] = test system: CAKI-1; assay: Cytotoxicity against human Caki1 cells assessed as cell growth at 10 uM after 48 hrs by SRB assay relative to untreated control; assay type: functional; conditions: CAKI-1, 48 h, read-out: Activity
How it was run: (§2)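 NCI-60 panel screen at a single concentration of 10 μM with 48 h incubation. Cell density measured by sulforhodamine B protein-binding dye and read spectrophotometrically. Growth expressed as percent of untreated control cells.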

[4] = test system: SNB-19; assay: Cytotoxicity against human SNB19 cells assessed as cell growth at 10 uM after 48 hrs by SRB assay relative to untreated control; assay type: functional; conditions: SNB-19, 48 h, read-out: Activity
How it was run: (§3)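 NCI-60 single-dose screen. Compounds were added to the cultures at 10 μM and incubated for 48 h. The end point was sulforhodamine B protein staining read spectrophotometrically. Growth is reported as percent of untreated control cells.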

[5] = test system: HCC 2998; assay: Cytotoxicity against human HCC2998 cells assessed as cell growth at 10 uM after 48 hrs by SRB assay relative to untreated control; assay type: functional; conditions: HCC 2998, 48 h, read-out: Activity; how it was run: as §2
[6] = test system: NCI-H322M; assay: Cytotoxicity against human NCI-H322M cells assessed as cell growth at 10 uM after 48 hrs by SRB assay relative to untreated control; assay type: functional; conditions: read-out: Activity; how it was run: as §1
[7] = test system: A498; assay: Cytotoxicity against human A498 cells assessed as cell growth at 10 uM after 48 hrs by SRB assay relative to untreated control; assay type: functional; conditions: A498, 48 h, read-out: Activity; how it was run: as §2
[8] = Cytotoxicity against human OVCAR4 cells assessed as cell growth at 10 uM after 48 hrs by SRB assay relative to untreated control; assay type: functional; conditions: OVCAR-4, 48 h, read-out: Activity; how it was run: as §1
[9] = Cytotoxicity against human UACC257 cells assessed as cell growth at 10 uM after 48 hrs by SRB assay relative to untreated control; assay type: functional; conditions: UACC-257, 48 h, read-out: Activity; how it was run: as §3
[10] = test system: HCT-15; assay: Cytotoxicity against human HCT15 cells assessed as cell growth at 10 uM after 48 hrs by SRB assay relative to untreated control; assay type: functional; conditions: HCT-15, 48 h, read-out: Activity; how it was run: as §2
[11] = test system: SR; assay: Cytotoxicity against human SR cells assessed as cell growth at 10 uM after 48 hrs by SRB assay relative to untreated control; assay type: functional; conditions: read-out: Activity; how it was run: as §3
[12] = test system: T47D; assay: Cytotoxicity against human T47D cells assessed as cell growth at 10 uM after 48 hrs by SRB assay relative to untreated control; assay type: functional; conditions: read-out: Activity; how it was run: as §3
[13] = test system: ACHN; assay: Cytotoxicity against human ACHN cells assessed as cell growth at 10 uM after 48 hrs by SRB assay relative to untreated control; assay type: functional; conditions: read-out: Activity; how it was run: as §2
[14] = test system: SN12C; assay: Cytotoxicity against human SN12C cells assessed as cell growth at 10 uM after 48 hrs by SRB assay relative to untreated control; assay type: functional; conditions: read-out: Activity; how it was run: as §3
[15] = test system: 786-0; assay: Cytotoxicity against human […] cells assessed as cell growth at 10 uM after 48 hrs by SRB assay relative to untreated control; assay type: functional; conditions: 786-0, 48 h, read-out: Activity; how it was run: as §2
[16] = test system: A549; assay: Cytotoxicity against human A549 cells assessed as cell growth at 10 uM after 48 hrs by SRB assay relative to untreated control; assay type: functional; conditions: A549, 48 h, read-out: Activity; how it was run: as §2
[17] = test system: M14; assay: Cytotoxicity against human M14 cells assessed as cell growth at 10 uM after 48 hrs by SRB assay relative to untreated control; assay type: functional; conditions: M14, 48 h, read-out: Activity; how it was run: as §2
[18] = test system: SW-620; assay: Cytotoxicity against human SW620 cells assessed as cell growth at 10 uM after 48 hrs by SRB assay relative to untreated control; assay type: functional; conditions: SW-620, 48 h, read-out: Activity; how it was run: as §3
[19] = test system: NCI-H226; assay: Cytotoxicity against human NCI-H226 cells assessed as cell growth at 10 uM after 48 hrs by SRB assay relative to untreated control; assay type: functional; conditions: NCI-H226, 48 h, read-out: Activity; how it was run: as §1
[20] = test system: MDA-MB-435; assay: Cytotoxicity against human MDA-MB-435 cells assessed as cell growth at 10 uM after 48 hrs by SRB assay relative to untreated control; assay type: functional; conditions: MDA-MB-435, 48 h, read-out: Activity; how it was run: as §1
[21] = test system: SNB-75; assay: Cytotoxicity against human SNB75 cells assessed as cell growth at 10 uM after 48 hrs by SRB assay relative to untreated control; assay type: functional; conditions: SNB-75, 48 h, read-out: Activity; how it was run: as §3
[22] = test system: DU-145; assay: Cytotoxicity against human DU145 cells assessed as cell growth at 10 uM after 48 hrs by SRB assay relative to untreated control; assay type: functional; conditions: DU-145, 48 h, read-out: Activity; how it was run: as §2
[23] = test system: OVCAR-8; assay: Cytotoxicity against human OVCAR8 cells assessed as cell growth at 10 uM after 48 hrs by SRB assay relative to untreated control; assay type: functional; conditions: OVCAR-8, 48 h, read-out: Activity; how it was run: as §1
[24] = Cytotoxicity against human OVCAR5 cells assessed as cell growth at 10 uM after 48 hrs by SRB assay relative to untreated control; assay type: functional; conditions: OVCAR-5, 48 h, read-out: Activity; how it was run: as §1
[25] = test system: SK-MEL-28; assay: Cytotoxicity against human SK-MEL-28 cells assessed as cell growth at 10 uM after 48 hrs by SRB assay relative to untreated control; assay type: functional; conditions: SK-MEL-28, 48 h, read-out: Activity; how it was run: as §3
[26] = Cytotoxicity against human Hs578T cells assessed as cell growth at 10 uM after 48 hrs by SRB assay relative to untreated control; assay type: functional; conditions: Hs-578T, read-out: Activity; how it was run: as §2
[27] = organism: Ovis aries; assay: Inhibition of sheep brain tubulin polymerization at 100 uM after 40 mins by DAPI staining-based fluorescence assay
How it was run: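 Microtubular protein was purified from sheep brain by two assembly/disassembly cycles (37 °C/0 °C) in MES buffer (100 mM MES pH 6.6, 1 mM EGTA, 0.5 mM MgCl₂). Compound in DMSO was added to 10 µM tubulin with 10 µM DAPI and incubated 40 min at RT. GTP (1 mM) was then added, and assembly was followed by DAPI fluorescence at 37 °C.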

[28] = test system: BT-549; assay: Cytotoxicity against human BT549 cells assessed as cell growth at 10 uM after 48 hrs by SRB assay relative to untreated control; assay type: functional; conditions: BT-549, 48 h, read-out: Activity; how it was run: as §2
[29] = test system: HL-60(TB); assay: Cytotoxicity against human HL-60(TB) cells assessed as cell growth at 10 uM after 48 hrs by SRB assay relative to untreated control; assay type: functional; conditions: HL-60, 48 h, read-out: Activity
How it was run: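 NCI-60 human tumour cell line panel; a single 10 µM concentration was added to the cultures and incubated 48 h. Endpoint was sulforhodamine B protein-binding dye read spectrophotometrically, with growth reported as percent of untreated control cells.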

| Compound | growth at 10 µM [1] [%] | growth at 10 µM [2] [%] | growth at 10 µM [3] [%] | growth at 10 µM [4] [%] | growth at 10 µM [5] [%] | growth at 10 µM [6] [%] | growth at 10 µM [7] [%] | growth at 10 µM [8] [%] | growth at 10 µM [9] [%] | growth at 10 µM [10] [%] | growth at 10 µM [11] [%] | growth at 10 µM [12] [%] | growth at 10 µM [13] [%] | growth at 10 µM [14] [%] | growth at 10 µM [15] [%] | growth at 10 µM [16] [%] | growth at 10 µM [17] [%] | growth at 10 µM [18] [%] | growth at 10 µM [19] [%] | growth at 10 µM [20] [%] | also measured |
| --- | --- | --- | --- | --- | --- | --- | --- | --- | --- | --- | --- | --- | --- | --- | --- | --- | --- | --- | --- | --- | --- |
| C[C@@H]1NC(c2ccc(Br)cc2)=Nc2nc3ccccn3c2C1=O | 74.7 | 32.5 | 44.1 | 82.6 | 69 | 74 | 69.9 | 77.5 | 70 | 30.8 | 30 | 67.2 | 69.2 | 91.8 | 83.1 | 54.7 | 31.8 | 38 | 68.3 | -13 | growth at 10 µM [21]: 50.2%; growth at 10 µM [22]: 87.7%; growth at 10 µM [23]: 72.5%; growth at 10 µM [24]: 82.4%; growth at 10 µM [25]: 66.2%; growth at 10 µM [26]: 71.3%; inhibition [27]: 8%; growth at 10 µM [28]: 49.3% |
| Cc1ccc(C2=Nc3nc4ccccn4c3C(=O)[C@H](C)N2)cc1 | 90 | 94.5 | 86.1 | 95.5 | 104 | 81.7 | 99.1 | 88.7 | 90.3 | 71.9 | 42.2 | 103 | 81 | 93.9 | 98.4 | 92.9 | 87 | 82.3 | 80.5 | 25.7 | growth at 10 µM [21]: 68%; growth at 10 µM [22]: 112%; growth at 10 µM [23]: 93.8%; growth at 10 µM [29]: 87.5%; growth at 10 µM [24]: 94%; growth at 10 µM [25]: 88.9%; growth at 10 µM [26]: 94.8%; inhibition [27]: 16%; growth at 10 µM [28]: 85.7% |
| C[C@@H]1NC(c2ccccc2)=Nc2nc3ccccn3c2C1=O | 108 | 104 | 81.8 | 106 | 90.9 | 102 | 84.6 | 103 | 121 | 104 | 106 | 92.8 | 97.5 | 112 | 103 | 103 | 99.8 | 93.5 | 88 | 91.6 | growth at 10 µM [21]: 82.8%; growth at 10 µM [22]: 116%; growth at 10 µM [29]: 135%; growth at 10 µM [24]: 114%; growth at 10 µM [25]: 113%; growth at 10 µM [26]: 93.8%; inhibition [27]: 7%; growth at 10 µM [28]: 93.2% |
| C[C@@H]1NC(c2ccc(N(C)C)cc2)=Nc2nc3ccccn3c2C1=O | 92.7 | 91.9 | 89.7 | 95.2 | 103 | 69.2 | 88.8 | 91.8 | 97.6 | 94.7 | 86.6 | 80.7 | 85.3 | 102 | 102 | 103 | 101 | 85.3 | 77.5 | 94.5 | growth at 10 µM [21]: 70%; growth at 10 µM [22]: 109%; growth at 10 µM [23]: 88.2%; growth at 10 µM [29]: 89.6%; growth at 10 µM [24]: 90.5%; growth at 10 µM [25]: 113%; growth at 10 µM [26]: 83.3%; inhibition [27]: 55%; growth at 10 µM [28]: 88.1% |
